Laboratory results as given in ChEMBL document CHEMBL4354828, “Discovery of Taniborbactam (VNRX-5133): A Broad-Spectrum Serine- and Metallo-β-lactamase Inhibitor for Carbapenem-Resistant Bacterial Infections” (J Med Chem, 2020).
≈ marks a conversion by molar mass, not a printed value.

Tests used:
[1] = Inhibition of bacterial VIM-2 using nitrocefin as substrate preincubated for 15 mins followed by susbtrate addition and measured after 10 mins by spectrophotometric method; design: species or system Bacteria
In short: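 Purified β-lactamase inhibition. IC50 values are the average of duplicates unless otherwise indicated.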

[2] = test system: Klebsiella pneumoniae ATCC BAA-1705; test: Inhibition of KPC-2 in Klebsiella pneumoniae ATCC BAA 1705 assessed as meropenem antibacterial activity at 4 ug/ml after 16 to 20 hrs by CLSI-based microbroth dilution method (reference value: […] ug/ml)
[3] = test system: Pseudomonas aeruginosa; test: Inhibition of KPC-2/PDC-42 in Pseudomonas aeruginosa CDC-0356 assessed as piperacillin antibacterial activity at 16 ug/ml after 16 to 20 hrs by CLSI-based microbroth dilution method (Rvb > […] ug/ml)
[4] = test system: Pseudomonas aeruginosa; test: Inhibition of VIM in Pseudomonas aeruginosa CDC-0457 assessed as meropenem antibacterial activity at 4 ug/ml after 16 to 20 hrs by CLSI-based microbroth dilution method
[5] = test system: Escherichia coli; test: Inhibition of NDM-1/CMY-6/OXA-1 in Escherichia coli CDC-0055 assessed as cefepime antibacterial activity at 8 ug/ml after 16 to 20 hrs by CLSI-based microbroth dilution method
In short: (§1)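 MDR β-lactamase-producing Gram-negative clinical isolates. […] MIC was reported as the inhibitor concentration that restores the partner's antibacterial activity.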

[6] = test system: Klebsiella pneumoniae; test: Inhibition of OXA-232/OXA-9/TEM-1A/CTX-M-15/OXA-1 in Klebsiella pneumoniae CDC-0066 assessed as meropenem antibacterial activity at 4 ug/ml after 16 to 20 hrs by CLSI-based microbroth dilution method (reference value: […] ug/ml)
[7] = test system: Escherichia coli; test: Inhibition of NDM in Escherichia coli CDC-0452 assessed as cefepime antibacterial activity after 16 to 20 hrs by CLSI-based microbroth dilution method (reference value: […] ug/ml)
[8] = test system: Pseudomonas aeruginosa; test: Inhibition of KPC-2/PDC-42 in Pseudomonas aeruginosa CDC-0356 assessed as cefepime antibacterial activity at 8 ug/ml after 16 to 20 hrs by CLSI-based microbroth dilution method (Rvb > […] ug/ml)
[9] = test system: Klebsiella pneumoniae; test: Inhibition of OXA-232/OXA-9/TEM-1A/CTX-M-15/OXA-1 in Klebsiella pneumoniae CDC-0066 assessed as cefepime antibacterial activity at 8 ug/ml after 16 to 20 hrs by CLSI-based microbroth dilution method (Rvb > […] ug/ml)
[10] = test system: Klebsiella pneumoniae; test: Inhibition of VIM-27/CTX-M-15/SHV-11/OXA-1 in Klebsiella pneumoniae CDC-0040 assessed as meropenem antibacterial activity at 4 ug/ml after 16 to 20 hrs by CLSI-based microbroth dilution method
[11] = test system: Klebsiella pneumoniae ATCC BAA-1705; test: Inhibition of KPC-2 in Klebsiella pneumoniae ATCC BAA 1705 assessed as cefepime antibacterial activity at 8 ug/ml after 16 to 20 hrs by CLSI-based microbroth dilution method; in short: as §1
[12] = test system: Pseudomonas aeruginosa; test: Inhibition of VIM in Pseudomonas aeruginosa CDC-0457 assessed as cefepime antibacterial activity at 8 ug/ml after 16 to 20 hrs by CLSI-based microbroth dilution method
[13] = test system: Klebsiella pneumoniae; test: Inhibition of VIM-27/CTX-M-15/SHV-11/OXA-1 in Klebsiella pneumoniae CDC-0040 assessed as cefepime antibacterial activity at 8 ug/ml after 16 to 20 hrs by CLSI-based microbroth dilution method
[14] = test system: Klebsiella pneumoniae; test: Inhibition of OXA-48 in Klebsiella pneumoniae assessed as meropenem antibacterial activity at 4 ug/ml after 16 to 20 hrs by CLSI-based microbroth dilution method (Rvb >= […] ug/ml)
[15] = test system: Escherichia coli; test: Inhibition of NDM in Escherichia coli CDC-0452 assessed as meropenem antibacterial activity at 4 ug/ml after 16 to 20 hrs by CLSI-based microbroth dilution method (reference value: […] ug/ml)
[16] = Inhibition of bacterial KPC-2 using imipenem as substrate preincubated for 15 mins followed by susbtrate addition and measured after 10 mins by spectrophotometric method; design: species or system Bacteria
[17] = test system: Escherichia coli; test: Inhibition of NDM in Escherichia coli CDC-0452 assessed as piperacillin antibacterial activity at 16 ug/ml after 16 to 20 hrs by CLSI-based microbroth dilution method (Rvb > […] ug/ml)
[18] = Inhibition of bacterial AmpC using nitrocefin as substrate preincubated for 15 mins followed by susbtrate addition and measured after 10 mins by spectrophotometric method; design: species or system Bacteria
[19] = test system: Klebsiella pneumoniae; test: Inhibition of VIM-27/CTX-M-15/SHV-11/OXA-1 in Klebsiella pneumoniae CDC-0040 assessed as piperacillin antibacterial activity at 16 ug/ml after 16 to 20 hrs by CLSI-based microbroth dilution method
[20] = test system: Klebsiella pneumoniae; test: Inhibition of KPC-2/SHV12/TEM-1 in Klebsiella pneumoniae CDC-0361 assessed as piperacillin antibacterial activity at 16 ug/ml after 16 to 20 hrs by CLSI-based microbroth dilution method (Rvb > […] ug/ml)
[21] = test system: Pseudomonas aeruginosa; test: Inhibition of VIM in Pseudomonas aeruginosa CDC-0457 assessed as piperacillin antibacterial activity at 16 ug/ml after 16 to 20 hrs by CLSI-based microbroth dilution method
[22] = target: Beta-lactamase VIM-2 (Pseudomonas aeruginosa) (UniProt Q9K2N0); test: Inhibition of VIM-2 in Pseudomonas aeruginosa assessed as meropenem antibacterial activity at 4 ug/ml after 16 to 20 hrs by CLSI-based microbroth dilution method (Rvb >= […] ug/ml)
[23] = test system: Klebsiella pneumoniae; test: Inhibition of KPC-2/SHV12/TEM-1 in Klebsiella pneumoniae CDC-0361 assessed as cefepime antibacterial activity at 8 ug/ml after 16 to 20 hrs by CLSI-based microbroth dilution method (reference value: […] ug/ml)
[24] = test system: Klebsiella pneumoniae; test: Inhibition of OXA-232/OXA-9/TEM-1A/CTX-M-15/OXA-1 in Klebsiella pneumoniae CDC-0066 assessed as piperacillin antibacterial activity at 16 ug/ml after 16 to 20 hrs by CLSI-based microbroth dilution method (Rvb > […] ug/ml)
[25] = Inhibition of bacterial OXA-48 using nitrocefin as substrate preincubated for 15 mins followed by susbtrate addition and measured after 10 mins by spectrophotometric method; design: species or system Bacteria
[26] = test system: Klebsiella pneumoniae ATCC BAA-1705; test: Inhibition of KPC-2 in Klebsiella pneumoniae ATCC BAA 1705 assessed as piperacillin antibacterial activity at 16 ug/ml after 16 to 20 hrs by CLSI-based microbroth dilution method (Rvb > […] ug/ml)
[27] = test system: Pseudomonas aeruginosa; test: Inhibition of KPC-2/PDC-42 in Pseudomonas aeruginosa CDC-0356 assessed as meropenem antibacterial activity at 4 ug/ml after 16 to 20 hrs by CLSI-based microbroth dilution method (reference value: […] ug/ml)
[28] = test system: Escherichia coli; test: Inhibition of NDM-1/CMY-6/OXA-1 in Escherichia coli CDC-0055 assessed as piperacillin antibacterial activity at 16 ug/ml after 16 to 20 hrs by CLSI-based microbroth dilution method; in short: as §1
[29] = test system: Klebsiella pneumoniae; test: Inhibition of VIM-4 in Klebsiella pneumoniae assessed as meropenem antibacterial activity at 4 ug/ml after 16 to 20 hrs by CLSI-based microbroth dilution method (Rvb >= […] ug/ml)
[30] = test system: Klebsiella pneumoniae; test: Inhibition of KPC-2/SHV12/TEM-1 in Klebsiella pneumoniae CDC-0361 assessed as meropenem antibacterial activity at 4 ug/ml after 16 to 20 hrs by CLSI-based microbroth dilution method (reference value: […] ug/ml)
[31] = test system: Escherichia coli; test: Inhibition of NDM-1/CMY-6/OXA-1 in Escherichia coli CDC-0055 assessed as meropenem antibacterial activity at 4 ug/ml after 16 to 20 hrs by CLSI-based microbroth dilution method (reference value: […] ug/ml)
[32] = test system: Klebsiella pneumoniae; test: Inhibition of KPC-2 in Klebsiella pneumoniae assessed as meropenem antibacterial activity at 4 ug/ml after 16 to 20 hrs by CLSI-based microbroth dilution method (Rvb >= […] ug/ml)
[33] = Inhibition of bacterial NDM-1 using cefepime as substrate preincubated for 15 mins followed by susbtrate addition and measured after 10 mins by spectrophotometric method; design: species or system Bacteria
[34] = Inhibition of bacterial IMP-1 using nitrocefin as substrate preincubated for 15 mins followed by susbtrate addition and measured after 10 mins by spectrophotometric method; design: species or system Bacteria
[35] = Inhibition of bacterial CMY-2 using nitrocefin as substrate preincubated for 15 mins followed by susbtrate addition and measured after 10 mins by spectrophotometric method; design: species or system Bacteria
[36] = Inhibition of bacterial CTX-M-15 using cefotaxime as substrate preincubated for 15 mins followed by susbtrate addition and measured after 10 mins by spectrophotometric method; design: species or system Bacteria
[37] = Inhibition of bacterial OXA-1 using nitrocefin as substrate preincubated for 15 mins followed by susbtrate addition and measured after 10 mins by spectrophotometric method; design: species or system Bacteria

| Compound | IC50 [1] [nM] | MIC [2] [µg/mL] | MIC [3] [µg/mL] | MIC [4] [µg/mL] | MIC [5] [µg/mL] | MIC [6] [µg/mL] | MIC [7] [µg/mL] | MIC [8] [µg/mL] | MIC [9] [µg/mL] | MIC [10] [µg/mL] | MIC [11] [µg/mL] | MIC [12] [µg/mL] | MIC [13] [µg/mL] | MIC [15] [µg/mL] | IC50 [16] [nM] | MIC [17] [µg/mL] | MIC [19] [µg/mL] | MIC [20] [µg/mL] | MIC [21] [µg/mL] | MIC [23] [µg/mL] | further results |
| --- | --- | --- | --- | --- | --- | --- | --- | --- | --- | --- | --- | --- | --- | --- | --- | --- | --- | --- | --- | --- | --- |
| N[C@H]1CC[C@H](CC(=O)N[C@H]2Cc3cccc(C(=O)O)c3OB2O)CC1 | 150 | 0.015 (≈ 0.0433 µM) | 4 (≈ 11.6 µM) | > 16 | > 16 | 8 (≈ 23.1 µM) | 4 (≈ 11.6 µM) | 4 (≈ 11.6 µM) | 4 (≈ 11.6 µM) | > 16 | 0.125 (≈ 0.361 µM) | 2 (≈ 5.78 µM) | > 16 | 8 (≈ 23.1 µM) | 30 | > 16 | > 16 | 2 (≈ 5.78 µM) | > 16 | 0.015 (≈ 0.0433 µM) | MIC [14]: 2 µg/mL (≈ 5.78 µM); IC50 [18]: 30 nM; MIC [22]: 2 µg/mL (≈ 5.78 µM); MIC [24]: > 16 µg/mL; IC50 [25]: 2240 nM; MIC [26]: 4 µg/mL (≈ 11.6 µM); MIC [27]: 4 µg/mL (≈ 11.6 µM); MIC [28]: > 16 µg/mL; MIC [29]: 2 µg/mL (≈ 5.78 µM); MIC [30]: 0.015 µg/mL (≈ 0.0433 µM); MIC [31]: 8 µg/mL (≈ 23.1 µM); MIC [32]: 2 µg/mL (≈ 5.78 µM) |
| CC(=O)N[C@H]1Cc2cccc(C(=O)O)c2OB1O | – | 0.0079 (≈ 0.0317 µM) | 2 (≈ 8.03 µM) | > 16 | > 16 | 2 (≈ 8.03 µM) | 8 (≈ 32.1 µM) | 2 (≈ 8.03 µM) | 1 (≈ 4.02 µM) | > 16 | 0.0079 (≈ 0.0317 µM) | > 16 | > 16 | 8 (≈ 32.1 µM) | – | > 16 | > 16 | 2 (≈ 8.03 µM) | > 16 | 0.0079 (≈ 0.0317 µM) | MIC [24]: > 16 µg/mL; MIC [26]: 2 µg/mL (≈ 8.03 µM); MIC [27]: 2 µg/mL (≈ 8.03 µM); MIC [28]: > 16 µg/mL; MIC [30]: 0.0079 µg/mL (≈ 0.0317 µM); MIC [31]: 16 µg/mL (≈ 64.2 µM) |
| O=C(O)[C@H]1/C(=C/CO)O[C@@H]2CC(=O)N21 [CLAVULANIC ACID] | > 100000 | – | – | – | – | – | – | – | – | – | – | – | – | – | 1800 | – | – | – | – | – | IC50 [33]: > 100000 nM; IC50 [34]: > 100000 nM; IC50 [35]: > 100000 nM; IC50 [36]: 40 nM; IC50 [25]: 30000 nM; IC50 [37]: 120 nM |
| NCc1ccc(CC(=O)N[C@H]2Cc3cccc(C(=O)O)c3OB2O)cc1 | 270 | 0.0079 (≈ 0.0223 µM) | 2 (≈ 5.65 µM) | > 16 | 4 (≈ 11.3 µM) | 4 (≈ 11.3 µM) | 2 (≈ 5.65 µM) | 2 (≈ 5.65 µM) | 4 (≈ 11.3 µM) | > 16 | 0.06 (≈ 0.169 µM) | 8 (≈ 22.6 µM) | > 16 | 2 (≈ 5.65 µM) | 40 | 8 (≈ 22.6 µM) | > 16 | 0.5 (≈ 1.41 µM) | > 16 | 0.0079 (≈ 0.0223 µM) | MIC [14]: 1 µg/mL (≈ 2.82 µM); IC50 [18]: 12 nM; MIC [22]: 8 µg/mL (≈ 22.6 µM); MIC [24]: > 16 µg/mL; IC50 [25]: 1800 nM; MIC [26]: 2 µg/mL (≈ 5.65 µM); MIC [27]: 1 µg/mL (≈ 2.82 µM); MIC [28]: 16 µg/mL (≈ 45.2 µM); MIC [29]: 4 µg/mL (≈ 11.3 µM); MIC [30]: 0.0079 µg/mL (≈ 0.0223 µM); MIC [31]: 1 µg/mL (≈ 2.82 µM); MIC [32]: 0.5 µg/mL (≈ 1.41 µM) |
